Data taken from ChEMBL document CHEMBL4251569, “Camptothecin-psammaplin A hybrids as topoisomerase I and HDAC dual-action inhibitors” (Eur J Med Chem, 2018).

Assays:
[1] = Cell cycle arrest in human MM487 cells assessed as accumulation at S phase at 0.3 uM after 72 hrs by propidium iodide staining-based flow cytometric method (reference value: 14.6%); type: functional
[2] = Cell cycle arrest in human MM487 cells assessed as accumulation at G0/G1 phase at 0.3 uM after 24 hrs by propidium iodide staining-based flow cytometric method (reference value: 57.9%); type: functional
KM-H2 = assay: cells; settings: Homo sapiens, KM-H2, 72 h
[3] = Cell cycle arrest in human MM487 cells assessed as accumulation at S phase at 0.3 uM after 48 hrs by propidium iodide staining-based flow cytometric method (reference value: 13.7%); type: functional
[4] = Induction of apoptosis in human MM487 cells at 0.3 uM after 48 hrs by propidium iodide staining-based flow cytometric method (reference value: 0.3%); type: functional
MM473 [5] = assay: Cell cycle arrest in human MM473 cells assessed as accumulation at G2/M phase at 4 uM after 72 hrs by propidium iodide staining-based flow cytometric method (reference value: 4.6%); type: functional
[6] = Cell cycle arrest in human MM487 cells assessed as accumulation at G2/M phase at 0.3 uM after 72 hrs by propidium iodide staining-based flow cytometric method (reference value: 5.4%); type: functional
MM473 [7] = assay: Cell cycle arrest in human MM473 cells assessed as accumulation at G2/M phase at 4 uM after 48 hrs by propidium iodide staining-based flow cytometric method (reference value: 4.3%); type: functional
A-431 = assay: cells; type: functional, cell-based; settings: Homo sapiens, A-431, 72 h
[8] = Cell cycle arrest in human MM487 cells assessed as accumulation at G2/M at 0.3 uM after 24 hrs by propidium iodide staining-based flow cytometric method (reference value: 16.9%); type: functional
[9] = Cell cycle arrest in human MM487 cells assessed as accumulation at G2/M phase at 0.3 uM after 48 hrs by propidium iodide staining-based flow cytometric method (reference value: 12.5%); type: functional
[10] = Induction of apoptosis in human MM487 cells at 0.3 uM after 72 hrs by propidium iodide staining-based flow cytometric method (reference value: 0.6%); type: functional
HT-29 = assay: Antiproliferative activity against human HT-29 cells after 72 hrs by SRB assay; type: functional, cell-based; settings: HT-29, 72 h
MM473 [11] = assay: Antitumor activity against human MM473 cells xenografted in CD1 nude mouse assessed as inhibition of tumor volume at 90 mg/kg, iv administered every 4 days per week for 3 weeks measured 10 days post last dose by luciferase reporter assay relative to vehicle-treated control; type: functional
In short: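 MM473 mesothelioma cells (F-10, 10% FBS, G418; mycoplasma-checked, >95% viable) injected intrapleurally, 1x10⁶ in 200 µl M199 per CD-1 nude mouse. Treatment i.v. from day 15 when tumours were growing, in 10% 1:1 ethanol–Cremophor in saline, q4dx3w; vehicle control. Tumour burden followed weekly by IVIS bioluminescence after i.p. D-luciferin (100 µL/10 g), as average radiance; body weight recorded.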

MM473 [12] = assay: Cell cycle arrest in human MM473 cells assessed as accumulation at G2/M at 4 uM after 24 hrs by propidium iodide staining-based flow cytometric method (reference value: 15.7%); type: functional
JeKo-1 = assay: cells; type: functional, cell-based; settings: Homo sapiens, JeKo-1, 72 h
cells [13] = type: functional, cell-based; settings: Homo sapiens, MINO, 72 h
cells [14] = type: functional, cell-based; settings: Homo sapiens, MM487, 72 h
cells [15] = type: functional, cell-based; settings: Homo sapiens, 72 h
OCI-Ly3 = assay: cells; settings: Homo sapiens, OCI-Ly3, 72 h
U2932 = assay: cells; type: functional, cell-based; settings: Homo sapiens, U2932, 72 h
[16] = target: Polyamine deacetylase HDAC10 (Homo sapiens, UniProt Q969S8); assay: Inhibition of HDAC10 (unknown origin) using RHKK(Ac)AMC as substrate after 1 to 2 hrs by fluorescence assay
Polyamine deacetylase HDAC10, sequence (Q969S8 whole entry): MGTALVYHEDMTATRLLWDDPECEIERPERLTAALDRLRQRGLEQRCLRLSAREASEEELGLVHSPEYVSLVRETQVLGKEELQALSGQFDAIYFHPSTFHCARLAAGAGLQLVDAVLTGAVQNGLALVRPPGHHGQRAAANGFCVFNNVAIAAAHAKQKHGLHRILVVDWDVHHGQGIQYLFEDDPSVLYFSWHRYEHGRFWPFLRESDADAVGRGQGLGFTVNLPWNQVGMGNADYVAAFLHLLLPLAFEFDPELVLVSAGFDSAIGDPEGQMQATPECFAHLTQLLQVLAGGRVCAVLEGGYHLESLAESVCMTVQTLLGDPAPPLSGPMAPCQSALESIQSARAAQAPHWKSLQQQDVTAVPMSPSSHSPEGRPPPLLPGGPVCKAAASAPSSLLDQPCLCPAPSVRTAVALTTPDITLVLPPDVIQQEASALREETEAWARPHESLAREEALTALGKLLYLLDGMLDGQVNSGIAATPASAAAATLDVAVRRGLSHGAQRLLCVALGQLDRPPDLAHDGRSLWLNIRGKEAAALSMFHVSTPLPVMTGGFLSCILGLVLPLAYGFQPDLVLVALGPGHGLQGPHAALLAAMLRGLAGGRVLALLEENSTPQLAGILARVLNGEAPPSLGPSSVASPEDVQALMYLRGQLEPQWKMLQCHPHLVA

MM473 [17] = assay: Cell cycle arrest in human MM473 cells assessed as accumulation at G0/G1 phase at 4 uM after 72 hrs by propidium iodide staining-based flow cytometric method (reference value: 80.2%); type: functional
MM473 [18] = assay: Cell cycle arrest in human MM473 cells assessed as accumulation at S phase at 4 uM after 48 hrs by propidium iodide staining-based flow cytometric method (reference value: 23.9%); type: functional
NCI-H460 = assay: cells; type: functional, cell-based; settings: Homo sapiens, NCI-H460, 72 h
NB-4 = assay: cells; type: functional, cell-based; settings: Homo sapiens, NB-4, 72 h
Histone deacetylase 4 = Histone deacetylase 4 (Homo sapiens, UniProt P56524); assay: Inhibition of HDAC4 (unknown origin) using fluorogenic substrate after 1 to 2 hrs by fluorescence assay
Histone deacetylase 4, sequence (P56524 whole entry): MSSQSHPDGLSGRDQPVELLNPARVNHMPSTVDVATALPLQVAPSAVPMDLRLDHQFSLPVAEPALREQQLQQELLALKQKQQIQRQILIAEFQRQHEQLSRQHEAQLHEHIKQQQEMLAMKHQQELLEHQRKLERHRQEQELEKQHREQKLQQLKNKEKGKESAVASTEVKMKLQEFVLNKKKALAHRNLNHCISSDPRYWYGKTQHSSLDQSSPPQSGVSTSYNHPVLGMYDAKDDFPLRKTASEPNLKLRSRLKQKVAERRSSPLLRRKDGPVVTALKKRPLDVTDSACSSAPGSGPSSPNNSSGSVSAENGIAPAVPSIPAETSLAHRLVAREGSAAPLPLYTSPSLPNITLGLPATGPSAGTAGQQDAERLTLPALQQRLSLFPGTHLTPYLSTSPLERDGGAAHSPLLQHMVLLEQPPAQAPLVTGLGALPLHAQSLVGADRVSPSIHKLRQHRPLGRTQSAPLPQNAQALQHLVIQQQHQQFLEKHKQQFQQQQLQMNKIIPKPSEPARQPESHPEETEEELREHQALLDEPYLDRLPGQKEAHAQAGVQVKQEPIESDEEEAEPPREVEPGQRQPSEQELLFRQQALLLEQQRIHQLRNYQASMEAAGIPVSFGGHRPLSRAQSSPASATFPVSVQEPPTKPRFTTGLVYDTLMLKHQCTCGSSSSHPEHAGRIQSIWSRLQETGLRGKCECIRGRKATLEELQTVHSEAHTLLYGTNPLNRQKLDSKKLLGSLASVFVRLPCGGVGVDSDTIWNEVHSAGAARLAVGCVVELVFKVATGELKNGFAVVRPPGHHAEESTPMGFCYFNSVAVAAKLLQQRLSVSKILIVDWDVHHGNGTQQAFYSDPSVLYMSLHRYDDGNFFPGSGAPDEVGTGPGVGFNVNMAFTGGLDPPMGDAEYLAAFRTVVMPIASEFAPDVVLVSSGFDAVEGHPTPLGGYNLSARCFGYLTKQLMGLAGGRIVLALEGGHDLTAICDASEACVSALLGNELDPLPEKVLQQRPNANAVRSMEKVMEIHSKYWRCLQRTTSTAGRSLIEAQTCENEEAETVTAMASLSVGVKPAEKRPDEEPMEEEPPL
In short: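 Purified HDAC4 preincubated with compound (10 concentrations from 10 µM, triplicate, final 1% DMSO) in 50 mM Tris-HCl pH 8.0, 137 mM NaCl, 2.7 mM KCl, 1 mM MgCl2, 1 mg/ml BSA. Class 2a trifluoroacetyl-lysine fluorogenic substrate added and incubated 1–2 h at 30 °C. Developer with TMP269 stops the reaction; fluorescence read at ex 360/em 460 at plateau. Activity is relative to DMSO, and IC50 comes from a sigmoidal fit.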

[19] = Cell cycle arrest in human MM487 cells assessed as accumulation at G0/G1 phase at 0.3 uM after 48 hrs by propidium iodide staining-based flow cytometric method (reference value: 73.8%); type: functional
DG-75 = assay: cells; type: functional, cell-based; settings: Homo sapiens, DG-75, 72 h
MM473 [20] = assay: Cell cycle arrest in human MM473 cells assessed as accumulation at G0/G1 phase at 4 uM after 48 hrs by propidium iodide staining-based flow cytometric method (reference value: 71.8%); type: functional
MM473 [21] = assay: Induction of apoptosis in human MM473 cells at 4 uM after 24 hrs by propidium iodide staining-based flow cytometric method (reference value: 2.5%); type: functional
MM473 [22] = assay: Cell cycle arrest in human MM473 cells assessed as accumulation at S phase at 4 uM after 24 hrs by propidium iodide staining-based flow cytometric method (reference value: 29.8%); type: functional
[23] = Cell cycle arrest in human MM487 cells assessed as accumulation at G0/G1 phase at 0.3 uM after 72 hrs by propidium iodide staining-based flow cytometric method (reference value: 80%); type: functional
[24] = target: Protein deacetylase HDAC6 (Homo sapiens, UniProt Q9UBN7); assay: Inhibition of HDAC6 (unknown origin) using RHKK(Ac)AMC as substrate after 1 to 2 hrs by fluorescence assay
Protein deacetylase HDAC6, sequence (Q9UBN7 whole entry): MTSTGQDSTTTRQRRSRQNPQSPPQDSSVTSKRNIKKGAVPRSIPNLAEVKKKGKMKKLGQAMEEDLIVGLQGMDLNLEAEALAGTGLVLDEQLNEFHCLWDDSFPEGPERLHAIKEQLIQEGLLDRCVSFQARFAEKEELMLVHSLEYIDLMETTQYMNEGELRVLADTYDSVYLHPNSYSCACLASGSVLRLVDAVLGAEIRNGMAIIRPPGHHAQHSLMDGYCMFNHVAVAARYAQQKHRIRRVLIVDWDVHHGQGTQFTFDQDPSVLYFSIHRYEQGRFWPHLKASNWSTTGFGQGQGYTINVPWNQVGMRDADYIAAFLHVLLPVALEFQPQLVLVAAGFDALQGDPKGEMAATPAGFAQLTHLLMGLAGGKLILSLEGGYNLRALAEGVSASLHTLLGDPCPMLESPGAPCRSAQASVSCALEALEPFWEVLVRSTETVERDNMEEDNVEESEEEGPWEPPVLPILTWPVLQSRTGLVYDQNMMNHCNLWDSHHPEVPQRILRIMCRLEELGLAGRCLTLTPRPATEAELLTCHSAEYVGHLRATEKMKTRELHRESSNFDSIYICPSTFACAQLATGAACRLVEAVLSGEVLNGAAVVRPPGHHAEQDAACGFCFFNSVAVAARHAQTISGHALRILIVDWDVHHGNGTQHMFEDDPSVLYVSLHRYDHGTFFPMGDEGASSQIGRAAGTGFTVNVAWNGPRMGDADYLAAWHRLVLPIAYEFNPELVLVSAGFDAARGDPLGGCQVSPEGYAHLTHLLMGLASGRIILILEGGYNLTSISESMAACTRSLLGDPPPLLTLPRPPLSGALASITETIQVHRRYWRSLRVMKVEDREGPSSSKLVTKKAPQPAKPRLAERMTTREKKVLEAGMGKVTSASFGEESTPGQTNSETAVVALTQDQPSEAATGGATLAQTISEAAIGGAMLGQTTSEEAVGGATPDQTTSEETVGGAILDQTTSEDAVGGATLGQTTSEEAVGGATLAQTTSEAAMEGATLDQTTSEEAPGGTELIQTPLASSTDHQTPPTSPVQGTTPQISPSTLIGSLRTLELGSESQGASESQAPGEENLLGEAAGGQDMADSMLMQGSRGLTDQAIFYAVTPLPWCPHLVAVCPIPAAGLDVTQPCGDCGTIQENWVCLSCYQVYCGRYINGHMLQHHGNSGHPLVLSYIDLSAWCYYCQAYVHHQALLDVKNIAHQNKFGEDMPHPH

Q: With `CC[C@@]1(O)C(=O)OCc2c1cc1n(c2=O)Cc2c-1nc1ccccc1c2/C=N/OCCCCCC(=O)NCCSSCCNC(=O)/C(Cc1ccc(O)c(Br)c1)=N\O` as the molecule, how does the Activity [1] read?
A: The Activity was 59.2%.

Q: And the Activity [2]?
A: Its Activity is 20.6%.

Q: What about the IC50 (KM-H2) of the same molecule?
A: The IC50 was 280 nM.

Q: What about the Activity [3] of the same molecule?
A: Its Activity is 67.8%.

Q: And the Activity [4]?
A: The Activity was 13.1%.

Q: And the Activity (MM473 [5])?
A: Its Activity is 14.5%.

Q: And the Activity [6]?
A: Its Activity is 21.2%.

Q: What about the Activity (MM473 [7]) of the same molecule?
A: The Activity was 12%.

Q: What about the IC50 (A-431) of the same molecule?
A: Its IC50 is 180 nM.

Q: What about the Activity [8] of the same molecule?
A: The Activity was 1.8%.

Q: What about the Activity [9] of the same molecule?
A: The Activity was 15.7%.

Q: What about the Activity [10] of the same molecule?
A: The Activity was 25.4%.

Q: What about the IC50 (HT-29) of the same molecule?
A: Its IC50 is 660 nM.

Q: And the inhibition in vivo at 90 mg/kg (MM473 [11])?
A: Its inhibition in vivo at 90 mg/kg is 78%.

Q: What about the Activity (MM473 [12]) of the same molecule?
A: The Activity was 13.1%.

Q: What about the IC50 (JeKo-1) of the same molecule?
A: Its IC50 is 60 nM.

Q: And the IC50 (cells [13])?
A: The IC50 was 35 nM.

Q: And the IC50 (cells [14])?
A: Its IC50 is 130 nM.

Q: And the IC50 (cells [15])?
A: Its IC50 is 4000 nM.

Q: What about the IC50 (OCI-Ly3) of the same molecule?
A: Its IC50 is 100 nM.

Q: And the IC50 (U2932)?
A: The IC50 was 110 nM.

Q: What about the IC50 [16] of the same molecule?
A: The IC50 was 7.55 nM.

Q: And the Activity (MM473 [17])?
A: Its Activity is 6.2%.

Q: What about the Activity (MM473 [18]) of the same molecule?
A: Its Activity is 83.5%.

Q: What about the IC50 (NCI-H460) of the same molecule?
A: The IC50 was 170 nM.

Q: What about the IC50 (NB-4) of the same molecule?
A: Its IC50 is 47 nM.

Q: And the IC50 (Histone deacetylase 4)?
A: Its IC50 is “Not Active”.

Q: What about the Activity [19] of the same molecule?
A: Its Activity is 16.5%.

Q: What about the IC50 (DG-75) of the same molecule?
A: Its IC50 is 8400 nM.

Q: What about the Activity (MM473 [20]) of the same molecule?
A: The Activity was 4.5%.

Q: What about the Activity (MM473 [21]) of the same molecule?
A: The Activity was 3.8%.

Q: What about the Activity (MM473 [22]) of the same molecule?
A: The Activity was 58.97%.

Q: What about the Activity [23] of the same molecule?
A: Its Activity is 19.6%.

Q: What about the IC50 [24] of the same molecule?
A: Its IC50 is 709 nM.
